Data on two molecules can be found in paper PMC4560520 (Drug Design, Development and Therapy, 2015).

Data set [1] relates to healthy subjects. Briefly: Multiple ascending dose. The data set is classed as in vivo, human.
Data set [2] relates to healthy subjects. Conditions: cited from earlier work.
The conditions of data set [3]: cited from earlier work; for t1/2: mean ± SD.
The test system of data set [4] is healthy subjects. Conditions: febuxostat multiple 80 mg once-daily doses after a high-fat meal; cited from earlier work.
The subject of data set [5] is healthy subjects. Briefly: Single ascending dose. The data set is classed as in vivo, human. Conditions: for Change in Cmean,24 of serum uric acid from baseline: Day 1, mean (SD), n=8. Put shortly: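 Healthy volunteers got a single oral dose on day 1, fasted, with placebo on day -1 for baseline and standardized meals. Serial blood was taken on days -1 and 1; aliquots were stored at -70°C. Serum uric acid, xanthine and hypoxanthine were measured by a validated assay. Cmean,24 = noncompartmental AUC0–24/24, as % change from baseline. Urinary Ae = urine volume × concentration.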

Data set [6] in a line: SAD study incl. food effect: pharmacokinetics of LC350189 in plasma and urine. The data set is classed as in vivo, human.
Data set [7] has as its system healthy subjects. Kind of data set: Safety and tolerability evaluation. The data set is classed as in vivo, human. Put shortly: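 The single-dose part covered 10–600 mg; the multiple-dose part gave 100–800 mg orally once daily for 7 days after an overnight fast, with 8 active subjects per dose group. Adverse events came from a questionnaire or spontaneous reports. Renal toxicity was assessed with a NGAL test.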

In the next data set the target is XO (Homo sapiens, UniProt P47989). Briefly: PK/PD relationship, Emax model. The data set is classed as in vivo.
In another data set the test system is XO enzyme. The note with it: in vitro; ref data on file at LG Life Sciences; cited from earlier work.
For a further data set, the system named is SUA. Conditions: in vivo study; ref data on file at LG Life Sciences; cited from earlier work.
A further data set relates to rat. The note with it: preclinical studies, no reference given; cited from earlier work.
The next data set relates to dog. The note with it: preclinical studies, no reference given; cited from earlier work.
A further data set deals with liver microsome. Conditions: in vitro liver microsome study; preclinical, no reference given; cited from earlier work. For orientation: Liver microsomes are vesicles of endoplasmic reticulum, rich in cytochrome P450 enzymes.
The subject of a further data set is CYP isoenzymes. Conditions: incubated with CYP isoenzymes; preclinical, no reference given; cited from earlier work.
The mark [8] stands for this setting: 200 mg, fed (high-fat diet) vs fasting.

By half-life is commonly meant how long it takes for the measured level to halve. A high value points to slow decline. Broadly, the Emax is the greatest response seen or fitted, relative to the assay's reference.

Where two headings read alike, the source gives them in different places.

Chain of XO (P47989 whole entry): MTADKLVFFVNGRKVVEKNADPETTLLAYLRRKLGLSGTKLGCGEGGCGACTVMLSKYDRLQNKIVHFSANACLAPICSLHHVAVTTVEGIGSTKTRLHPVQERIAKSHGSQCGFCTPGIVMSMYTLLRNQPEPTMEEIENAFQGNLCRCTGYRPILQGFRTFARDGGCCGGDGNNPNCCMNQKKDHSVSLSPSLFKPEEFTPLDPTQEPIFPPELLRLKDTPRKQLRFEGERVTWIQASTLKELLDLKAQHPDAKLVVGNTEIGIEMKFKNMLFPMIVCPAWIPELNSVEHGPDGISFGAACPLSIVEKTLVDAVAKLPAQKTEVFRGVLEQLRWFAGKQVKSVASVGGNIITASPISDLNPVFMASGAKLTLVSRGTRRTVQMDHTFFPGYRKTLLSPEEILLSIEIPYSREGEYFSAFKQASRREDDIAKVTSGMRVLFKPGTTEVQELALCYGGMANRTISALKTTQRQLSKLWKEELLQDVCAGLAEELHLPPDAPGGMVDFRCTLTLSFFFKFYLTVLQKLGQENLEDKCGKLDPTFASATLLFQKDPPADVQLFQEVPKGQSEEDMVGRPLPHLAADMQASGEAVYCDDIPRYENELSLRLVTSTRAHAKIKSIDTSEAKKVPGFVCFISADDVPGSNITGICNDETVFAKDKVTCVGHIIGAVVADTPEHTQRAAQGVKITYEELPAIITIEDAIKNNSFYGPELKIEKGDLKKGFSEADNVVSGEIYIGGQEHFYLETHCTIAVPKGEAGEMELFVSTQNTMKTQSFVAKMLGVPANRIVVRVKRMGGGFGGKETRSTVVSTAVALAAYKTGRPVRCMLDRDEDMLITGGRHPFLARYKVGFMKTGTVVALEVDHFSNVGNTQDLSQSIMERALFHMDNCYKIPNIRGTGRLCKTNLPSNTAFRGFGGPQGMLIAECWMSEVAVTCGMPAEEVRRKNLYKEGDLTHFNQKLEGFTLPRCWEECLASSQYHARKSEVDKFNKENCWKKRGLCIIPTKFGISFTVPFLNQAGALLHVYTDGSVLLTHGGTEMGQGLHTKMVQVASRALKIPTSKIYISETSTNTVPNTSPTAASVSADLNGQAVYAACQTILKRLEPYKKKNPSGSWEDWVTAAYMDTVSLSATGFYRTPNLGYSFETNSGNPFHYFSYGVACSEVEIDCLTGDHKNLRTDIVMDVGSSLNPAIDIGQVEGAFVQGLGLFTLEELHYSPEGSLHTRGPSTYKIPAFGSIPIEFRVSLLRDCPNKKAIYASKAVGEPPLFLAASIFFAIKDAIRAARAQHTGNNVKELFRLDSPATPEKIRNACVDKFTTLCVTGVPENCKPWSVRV

With `Cc1nc(-c2ccc(OCC(C)C)c(C#N)c2)sc1C(=O)O` [Febuxostat, febuxostat], the “Maximum percentage decrease from baseline in Cmean,24 for SUA” value in the data set with healthy subjects [1] (febuxostat group (80 mg once daily for 7 days)) is on record as 58.8%. For the same molecule, the “Maximum percentage decrease from baseline in Cmean,24” value with healthy subjects [2] (febuxostat 40 mg dose group) is on record as ~ 40%; with healthy subjects [2] (febuxostat 90 mg dose group) it was 60%. Further, the “Inhibition of the enzyme (XO), Emax” value in the data set on healthy subjects [2] (febuxostat) is given as 81.4%. The “Allergic reaction, subjects” value with healthy subjects [2] (previous febuxostat multiple-dose study) is on record as “six out of 118 subjects”. The t1/2 is 10.3 ± 7.4 h in [3] (febuxostat 40 mg) and 12.5 ± 7.7 h in data set [3] (febuxostat 70 mg). Further, the Tmax in data set [3] (febuxostat) is ~ 1 hour. Besides, the “Change by food in the percentage decrease in SUA concentration” value in the data set with healthy subjects [4] was “no clinically significant change”. Besides, the “Change of AUC by food” value with healthy subjects [4] was “slight decrease”.
As for `CC(C)n1cc(C#N)c2cc(-n3cc(C(=O)O)cn3)ccc21` [LC350189], the “Change in Cmean,24 of serum uric acid from baseline” value with healthy subjects [5] (SAD single oral 200 mg, fasting) was −22.9%; in the data set on healthy subjects [5] (SAD single oral 600 mg, fasted), −31.7%; in the data set on healthy subjects [1] (MAD 800 mg once daily for 7 days, fasted, Day 7, mean (SD), n=6), −91.2%. The “Increase of Cmean,24 of xanthine” value in the data set on healthy subjects [5] (after a single dose) is “two- to seven-fold”; in the data set on healthy subjects [1] (after multiple administrations, day 7), “three-to eight-fold”. Further, the “Amount of uric acid excreted in the urine relative to baseline” value in the data set on healthy subjects [1] (after multiple administrations) is recorded as “one-third to one-tenth of the baseline level”. The “Maximum percentage decrease from baseline in Cmean,24 for SUA” value in the data set on healthy subjects [1] (after multiple administrations of LC350189) is 91.2%. The “Geometric mean ratio (90% CI) of AUClast with and without food” value in [6] (200 mg single dose) is on record as 0.973 (0.837–1.131). Besides, in data set [6] (200 mg single dose), the “Geometric mean ratio (90% CI) of Cmax, fed vs fasting” value is recorded as 0.624 (0.485–0.802). The “Decrease of Cmax by food” value in data set [6] (setting [8]) stood at 38%. The “Delay of absorption by food” value in data set [6] (setting [8]) was ~ 2 hours. The “Time up to which plasma concentrations were detected” value in data set [6] (SAD low-dose groups (10 mg, 25 mg, 50 mg), LLOQ 5 ng/mL) was “up to 48 hours”. This molecule also gave a half-life in [6] (male, human, plasma, oral, t1/2, overall, approximate) of roughly 10 h. The Allergic reaction entry with healthy subjects [7] (SAD and MAD) is “no allergic reaction”. The “Renal toxicity according to the NGAL test” value in the data set on healthy subjects [7] (SAD and MAD) was “no signals of renal toxicity”. Further, in the data set with healthy subjects [7] (single and multiple oral administrations, dose range 10–800 mg), the Tolerability result is given as “well tolerated”. On XO (Emax model, day 7, MAD, 95% CI 94.8%–105.4%), the “Emax (maximum percentage decrease in Cmean,24 of SUA)” value is given as 100.1%. The “Inhibition of XO activity” value at XO (multiple doses at 100 mg, AUC at steady state close to EAUC50) is given as roughly 50%. Further, the Emax on XO (read-out: Inhibition of XO based on the Emax model) was roughly 100%. In the data set on XO enzyme, the “Inhibition of XO enzyme activity” value is “comparable to febuxostat”. Also, the “Reduction of SUA” value in the data set on SUA is recorded as “sufficiently reduced SUA”. Also, the “Dose up to which no significant toxicity was found” value in the data set on rat is reported as 12.5 mg/kg; in the data set with dog, 200 mg/kg. In addition, the Metabolic stability entry with liver microsome and with CYP isoenzymes was “metabolically stable” in each case.
